Our source for the LC50, Activity and CC50 values is ChEMBL document CHEMBL1156176, “Total synthesis, antiprotozoal and cytotoxicity activities of rhuschalcone VI and analogs” (Bioorg Med Chem, 2010).

Values after ≈ are worked out from the molar mass of the structure shown.

Data set [1] deals with Parabodo caudatus. The data set can be described thus: Antiprotozoal activity against Bodo caudatus after 48 hrs by MTT assay. The class given is functional. The method in brief:
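B. caudatus from culture in cereal grass medium diluted 1:1 with water plus E. coli DH5a, kept at 30 °C; adjusted to 1 × 10^5/mL with penicillin, streptomycin and kanamycin added; exposed 48 h to serial dilutions (final 0.0001–1000 µg/mL) at 37 °C/5% CO2; MTT added for 4 h, crystals dissolved in DMSO, A570 read; LC50 from triplicate determinations.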

Data set [2] has as its system Parabodo caudatus. The data set can be described thus: Antiprotozoal activity against Bodo caudatus hrs by MTT assay. As to conditions: TDE = time-dependent effect. The class given is functional, organism-based. The method in brief:
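B. caudatus adjusted to 1 × 10^5/mL in growth medium with penicillin/streptomycin/kanamycin, exposed 48 h at 37 °C/5% CO2 to serial dilutions (0.0001–1000 µg/mL final). MTT added for further 4 h, crystals dissolved in DMSO, absorbance 570 nm. LC50 (50% lethal concentration) from mean ± SD of triplicates.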
(In general: Tetrazolium dyes change colour on reduction, which living cells bring about.)

The test system of data set [3] is Parabodo caudatus. The data set can be described thus: Antiprotozoal activity against Bodo caudatus at 0.6 mg/ml after 24 hrs by MTT assay. It is filed as functional. The procedure, abridged: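 Bodo caudatus (maintained at 30 °C in cereal grass medium diluted 1:1 with water, fed E. coli DH5α, subcultured every 7–12 days); 10,000 protozoa per well with penicillin/streptomycin/kanamycin, exposed 24 h to 0.6 mg/mL final; CuSO4 at same concentration as positive control, 8% DMSO solvent control. MTT added, 2 h, DMSO-dissolved, A570 viability; triplicates; inhibition vs controls.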

Data set [4] can be described thus: Cytotoxicity against BHK cells at 100 ug/ml after 48 hrs by MTT assay. As to conditions: hamster; for Activity: bhk, 48 h. The class given is cell-based, Mesocricetus auratus. The method in brief: (§1)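 BHK cells (DMEM/F10 1:1, 10% fetal calf serum, penicillin/streptomycin, 37 °C/5% CO2) at 1 × 10^5/mL, adhered overnight, exposed 48 h to serial dilutions (0.0001–100 µg/mL in figure). MTT for 4 h, DMSO solubilisation, A570; survival vs untreated cells; CC50 from triplicate means ± SD.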

Data set [5] in a line: Cytotoxicity against BHK cells after 48 hrs by MTT assay. The class given is cell-based, Mesocricetus auratus. As to conditions: hamster. The method in brief: as §1

A word on the LC50: it is the concentration lethal to half of the exposed cells or organisms. One may read the CC50 as the concentration at which the toxic effect on the cells reaches its halfway point. The low end stands for harm at low concentration, the high end for better tolerance by the cells.

The compound `O=C(/C=C/c1ccc(O)c(-c2cc(C(=O)/C=C/c3ccc(O)cc3)c(O)cc2O)c1)c1ccccc1` had an LC50 in the data set on Parabodo caudatus [1] of 20.6 µg/mL (≈ 43 µM). The Activity result in the data set with Parabodo caudatus [2] was “tde”; with Parabodo caudatus [3], 75%; in data set [4], “Non-toxic”.
`CC(C)=CCc1c(O)ccc(C(=O)/C=C/c2ccc(O)cc2)c1O` [ISOBAVACHALCONE] returned an LC50 in the data set with Parabodo caudatus [1] of 4.36 µg/mL (≈ 13.4 µM). The Activity entry with Parabodo caudatus [2] was “tde”; in the data set with Parabodo caudatus [3], 75%. This compound yielded a CC50 at 48 h in data set [5] of 86.9 µg/mL (≈ 268 µM).
Turning to `O=C(/C=C/c1ccc(O)c(-c2cc(C(=O)/C=C/c3ccc(O)cc3)c(O)cc2O)c1)c1ccc(O)cc1O` [RHUSCHALCONE VI], the LC50 with Parabodo caudatus [1] is 53.3 µg/mL (≈ 104 µM). Besides, the values for the Activity result with Parabodo caudatus [2] and with Parabodo caudatus [3] were “tde” and 75%, respectively. The compound further displayed a CC50 at 48 h in data set [4] (BHK cells) of 97.6 µg/mL (≈ 191 µM).
Consider `COc1cc(O)c(C(=O)/C=C/c2ccc(O)cc2)cc1-c1cc(/C=C/C(=O)c2ccc(O)cc2O)ccc1O`, for which, in the data set with Parabodo caudatus [1], the LC50 came out at 118 µg/mL (≈ 226 µM). For the same compound, the figures for the Activity entry (with Parabodo caudatus [2]; with Parabodo caudatus [3]; in data set [4]) were “tde”, 75% and “Non-toxic”, respectively.
